33 molecules from ChEMBL document CHEMBL1133390, “Effects of stilbene constituents from rhubarb on nitric oxide production in lipopolysaccharide-activated macrophages” (Bioorg Med Chem Lett, 2000) can be followed below.

Each structure is given as a SMILES string.

What all share (assay type): functional
The species named for experiment [1] is Mus musculus. The experiment can be described thus: Inhibitory activity against nitric oxide production in LPS-activated mouse peritoneal macrophages. In short, it runs like this:
(§1)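 Peritoneal exudate cells from male ddY mice, 5 × 10^5 cells/well, pre-cultured 1 h at 37 °C in RPMI 1640 with 5% FCS. Nonadherent cells washed off; adherent macrophages (>95%) given 10 µg/mL LPS plus test compound (DMSO, final 0.5%) for 20 h. Nitrite in medium measured by Griess reagent. Inhibition calculated relative to LPS-stimulated and unstimulated wells; IC50 determined graphically (N=4).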

For experiment [2], the species on record is Mus musculus. The experiment can be described thus: Compound (at 30 uM) was tested for inhibition against nitric oxide production in LPS-activated mouse peritoneal macrophages.
For experiment [3], the species on record is Mus musculus. The experiment can be described thus: Compound was tested for inhibitory activity against nitric oxide production in LPS-activated mouse peritoneal macrophages (*,showed cytotoxicity at 100 uM).
Experiment [4] is filed under the species Mus musculus. Briefly: Compound (at 100 uM) was tested for inhibition against nitric oxide production in LPS-activated mouse peritoneal macrophages. In short, it runs like this:
as §1

The species named for experiment [5] is Mus musculus. The experiment can be described thus: Compound (at 10 uM) was tested for inhibition against nitric oxide production in LPS-activated mouse peritoneal macrophages.
For experiment [6], the species on record is Mus musculus. Briefly: Compound was tested for inhibitory activity against nitric oxide production in LPS-activated mouse peritoneal macrophages (*,showed cytotoxicity at 30 uM).

Molecule `Oc1cc(O)cc(/C=C/c2ccc(O)c(O)c2)c1` [PICEATANNOL] had an IC50 in the experiment listed under Mus musculus [1] of 23 µM. In turn, `COc1ccc(/C=C/c2cc(O)cc(O)c2)cc1` [RESVERATROL 4'-METHYL ETHER] had an inhibition at 30 µM in the experiment listed under Mus musculus [2] of 13%. In addition, the IC50 in the experiment filed under Mus musculus [3] was more than 30 µM.

With `COc1ccc(/C=C/c2cc(O)cc(O[C@@H]3O[C@H](CO)[C@@H](O)[C@H](O)[C@H]3O)c2)cc1`, the inhibition at 100 µM in the experiment listed under Mus musculus [4] was determined as 13%. In addition, in the experiment filed under Mus musculus [1], the half-inhibitory concentration (IC50) was more than 100 µM. In the experiment listed under Mus musculus [1], `COc1cc(/C=C/c2cc(O)cc(O)c2)ccc1O` showed a concentration for half-maximal inhibition (IC50) of 63 µM. Still for that read-out and setting: in the case of `O=C(/C=C/c1ccc(O)c(O)c1)OCCc1ccccc1` [CAFFEIC ACID PHENETHYL ESTER] it was 40 µM; in that of `O=C(O)c1cc(O)c(O)c(O)c1` [GALLIC ACID], 63 µM. Same read-out and setting: in the case of `Oc1ccc(/C=C/c2cc(O)cc(O)c2)cc1` [RESVERATROL] it was 68 µM. On to `COc1ccc(/C=C/c2cc(O)cc(O[C@@H]3O[C@H](CO)[C@@H](O)[C@H](O)[C@H]3O)c2)cc1O` [RHAPONTIN], for which, in the experiment filed under Mus musculus [4], the inhibition at 100 µM amounted to 25%. This molecule yielded an IC50 in the experiment filed under Mus musculus [1] of more than 100 µM. `COc1ccc(CCc2cc(O)cc(O)c2)cc1O` displayed a 50% inhibitory concentration (IC50) in the experiment filed under Mus musculus [1] of 49 µM. Still for that read-out and setting: in the case of `COc1ccc(/C=C/c2cc(O)cc(O)c2)cc1O` it was 48 µM. In the experiment filed under Mus musculus [3], `COc1cc(/C=C/c2ccc(OC)c(O)c2)cc(OC)c1` returned an IC50 of 23 µM. In the experiment filed under Mus musculus [4], `Cc1cc(O)c2c(c1)C(=O)c1cccc(O)c1C2=O` [CHRYSOPHANOL] registered an inhibition at 100 µM of 2%. In addition, the IC50 in the experiment filed under Mus musculus [1] is more than 100 µM. In the experiment filed under Mus musculus [1], `COc1cc(O[C@@H]2O[C@H](CO)[C@@H](O)[C@H](O)[C@H]2O)c2c(O)c(C(C)=O)c(C)cc2c1` registered an IC50 of 69 µM. Same read-out and setting: in the case of `COC[C@H]1O[C@@H](Oc2cc(/C=C/c3ccc(OC)c(OC)c3)cc(OC)c2)[C@H](OC)[C@@H](OC)[C@@H]1OC` it was 5.8 µM; in that of `COc1ccc(/C=C/c2cc(O)cc(O[C@@H]3O[C@H](CO)[C@@H](O)[C@H](O)[C@H]3OC(=O)c3cc(O)c(O)c(O)c3)c2)cc1O`, 13 µM; in that of `COc1ccc(/C=C/c2cc(OC)cc(OC)c2)cc1` [TRISMETHOXYRESVERATROL], 22 µM. `OC[C@H]1O[C@@H](Oc2cc(CCc3cc(O)cc(O)c3)ccc2O)[C@H](O)[C@@H](O)[C@@H]1O` yielded an inhibition at 100 µM in the experiment filed under Mus musculus [4] of 6%. The concentration for half-maximal inhibition (IC50) in the experiment listed under Mus musculus [1] is more than 100 µM. The like results for `c1ccc(CCc2ccccc2)cc1` were, in that order, 26% and more than 100 µM.

The molecule `OC[C@H]1O[C@@H](Oc2cc(/C=C/c3cc(O)cc(O)c3)ccc2O)[C@H](O)[C@@H](O)[C@@H]1O` registered an inhibition at 100 µM in the experiment filed under Mus musculus [4] of 10%. The 50% inhibitory concentration (IC50) in the experiment listed under Mus musculus [1] is more than 100 µM. `Oc1cc(O)cc(CCc2ccc(O)c(O)c2)c1` displayed a half-inhibitory concentration (IC50) in the experiment listed under Mus musculus [1] of 32 µM. On to `COc1cc(O)cc(/C=C/c2ccc(OC)c(OC)c2)c1`, for which half-maximal inhibition in the experiment filed under Mus musculus [3] (IC50) was put at 19 µM. In the case of `O=C1c2cccc(O)c2C(=O)c2c(O[C@@H]3O[C@H](CO)[C@@H](O)[C@H](O)[C@H]3O)cc(CO)cc21`, the inhibition at 100 µM in the experiment listed under Mus musculus [4] was 46%. Also, the half-maximal inhibitory concentration (IC50) in the experiment listed under Mus musculus [1] is more than 100 µM. As to `Cc1cc(O)c2c(c1)C(=O)c1cccc(O[C@@H]3O[C@H](COC(=O)c4cc(O)c(O)c(O)c4)[C@@H](O)[C@H](O)[C@H]3O)c1C2=O`, at 100 µM the inhibition in the experiment listed under Mus musculus [4] was 31%. This molecule registered an IC50 in the experiment filed under Mus musculus [1] of more than 100 µM. `Oc1ccc(CCc2cc(O)cc(O)c2)cc1` [DIHYDRORESVERATROL] displayed a half-maximal inhibitory concentration (IC50) in the experiment listed under Mus musculus [1] of 76 µM. `C(=C\c1ccccc1)/c1ccccc1` came in with an inhibition at 100 µM in the experiment listed under Mus musculus [4] of 21%. Also, the IC50 in the experiment listed under Mus musculus [1] is more than 100 µM.

`O=C1c2cccc(O)c2C(=O)c2c(O)cc(CO)cc21` [ALOE-EMODIN]: the inhibition at 10 µM in the experiment filed under Mus musculus [5] turned out to be 38%. Also, in the experiment listed under Mus musculus [6], the IC50 is more than 10 µM. In the case of `Cc1cc(O)c2c(c1)C(=O)c1cccc(O[C@@H]3O[C@H](CO)[C@@H](O)[C@H](O)[C@H]3O)c1C2=O` [PULMATIN], at 100 µM the inhibition in the experiment filed under Mus musculus [4] was 31%. In the experiment filed under Mus musculus [1], this molecule came in with a half-maximal inhibitory concentration (IC50) of more than 100 µM. In the experiment listed under Mus musculus [1], `COC[C@H]1O[C@@H](Oc2cc(/C=C/c3cc(OC)cc(OC)c3)ccc2OC)[C@H](OC)[C@@H](OC)[C@@H]1OC` registered a half-inhibitory concentration (IC50) of 27 µM.

Regarding `Cc1cc(O[C@@H]2O[C@H](CO)[C@@H](O)[C@H](O)[C@H]2O)c2c(c1)C(=O)c1cccc(O)c1C2=O` [CHRYSOPHANEIN], the inhibition at 100 µM in the experiment listed under Mus musculus [4] came to 20%. Further, the IC50 in the experiment listed under Mus musculus [1] was more than 100 µM. On the same counts, the results for `COc1ccc(CCc2cc(O)cc(O[C@@H]3O[C@H](CO)[C@@H](O)[C@H](O)[C@H]3O)c2)cc1O` are 8% and more than 100 µM. Take `COc1cc(/C=C/c2ccc(OC)c(OC)c2)cc(OC)c1` [(E)-3,4,3',5'-TETRAMETHOXYSTILBENE]: half-maximal inhibition in the experiment filed under Mus musculus [1] (IC50) was put at 28 µM. For the molecule `COc1cc(/C=C/c2cc(O)cc(O[C@@H]3O[C@H](CO)[C@@H](O)[C@H](O)[C@H]3O)c2)ccc1O`, at 100 µM the inhibition in the experiment filed under Mus musculus [4] was 5%. Besides, the concentration for half-maximal inhibition (IC50) in the experiment filed under Mus musculus [1] is more than 100 µM. Take `COc1ccc(/C=C/c2cc(O)cc(O[C@@H]3O[C@H](COC(=O)c4cc(O)c(O)c(O)c4)[C@@H](O)[C@H](O)[C@H]3O)c2)cc1O`: the IC50 in the experiment listed under Mus musculus [1] amounted to 11 µM.
